Source: ChEMBL document CHEMBL4145463, “New insights into structure-activity relationship of ipomoeassin F from its bioisosteric 5-oxa/aza analogues” (Eur J Med Chem, 2018)

What was measured:
MCF7 = assay: Cytotoxicity against human MCF7 cells assessed as reduction in cell viability after 72 hrs by MTT assay; type: functional, cell-based; settings: MCF7, 72 h
MDA-MB-231 = assay: Cytotoxicity against human MDA-MB-231 cells assessed as reduction in cell viability after 72 hrs by Alamar Blue assay; type: functional, cell-based; settings: MDA-MB-231, 72 h
Outline: (§1)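 Cells were seeded at 5,000 per well and preincubated 24 h at 37 °C in 5% CO2. They were then exposed for 72 h to gradient dilutions in complete DMEM/HIGH medium, made from 10 mM DMSO stocks, with DMSO below 0.5%. Fresh medium with 10% AlamarBlue was incubated 3 h and read at 580 nm (620 nm reference). Viability was taken versus DMSO-treated cells, and IC50 was fitted from viability–concentration plots; triplicate.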

L929 = assay: Cytotoxicity against mouse L929 cells after 72 hrs; type: cell-based; settings: L929, 72 h
HT-29 = assay: Cytotoxicity against human HT-29 cells after 72 hrs; type: functional, cell-based; settings: HT-29, 72 h
[1] = test system: Panel NCI-60 (60 carcinoma cell lines); assay: Growth inhibition of human NCI60 cells after 48 hrs by SRB assay; type: functional
[2] = Cytotoxicity against human H522-T1 cells after 72 hrs; type: functional, cell-based; settings: H522-T1, 72 h
A2780 = assay: Cytotoxicity against human A2780 cells after 72 hrs; type: functional, cell-based; settings: A2780, 72 h
MCF-10A = assay: Cytotoxicity against human MCF10A cells assessed as reduction in cell viability after 72 hrs by Alamar Blue assay; type: cell-based; outline: as §1
U-937 = assay: Cytotoxicity against human U937 cells after 72 hrs; type: functional, cell-based; settings: U-937, 72 h
MDA-MB-435 = assay: Cytotoxicity against human MDA-MB-435 cells after 72 hrs; type: functional, cell-based; settings: MDA-MB-435, 72 h
HeLa = assay: Cytotoxicity against human HeLa cells after 72 hrs; type: functional, cell-based

Row | Structure (SMILES) | IC50 (MCF7) | IC50 (MDA-MB-231) | IC50 (L929) | IC50 (HT-29) | IC50 [2] | IC50 (MCF-10A) | IC50 (U-937) | IC50 (MDA-MB-435) | IC50 (HeLa) | other results
1 | C/C=C(\C)C(=O)O[C@@H]1[C@@H](O)[C@@H]2O[C@H]3[C@H](O[C@@H](CCCCC)C/C=C\CCOC(=O)CCC(=O)OC[C@@H](O2)[C@H]1OC(=O)/C=C/c1ccccc1)O[C@H](C)[C@H](OC(C)=O)[C@@H]3O | 816 nM | 260 nM |  |  |  |  |  |  |  | 
2 | C/C=C(\C)C(=O)O[C@@H]1[C@@H](O)[C@@H]2O[C@H]3[C@H](O[C@@H](CCCCC)CCCCCCC(=O)CCC(=O)OC[C@@H](O2)[C@H]1OC(=O)/C=C/c1ccccc1)O[C@H](C)[C@H](OC(C)=O)[C@@H]3O |  |  | 7.4 nM | 4.2 nM | 12.9 nM | 5.1 nM | 2.6 nM | 9.4 nM |  | GI50 [1]: 30 nM; IC50 (A2780): 36 nM
3 | C/C=C(\C)C(=O)O[C@@H]1[C@@H](O)[C@@H]2O[C@H]3[C@H](O[C@@H](CCC)CCCCCCC(=O)CCC(=O)OC[C@@H](O2)[C@H]1OC(=O)/C=C/c1ccccc1)O[C@H](C)[C@H](OC(C)=O)[C@@H]3O [IPOMOEASSIN A] |  |  | 77.8 nM | 46.1 nM | 109 nM |  | 20.2 nM | 42.6 nM | 64 nM | 
4 | C/C=C(\C)C(=O)O[C@@H]1[C@@H](O)[C@@H]2O[C@H]3[C@H](O[C@@H](CCCCC)CCCCCOC(=O)CCC(=O)OC[C@@H](O2)[C@H]1OC(=O)/C=C/c1ccccc1)O[C@H](C)[C@H](OC(C)=O)[C@@H]3O | 81.2 nM | 31.5 nM |  |  |  | 26.9 nM |  |  |  | 
5 | C/C=C(\C)C(=O)O[C@@H]1[C@@H](O)[C@@H]2O[C@H]3[C@H](O[C@@H](CCCCC)C/C=C/CCOC(=O)CCC(=O)OC[C@@H](O2)[C@H]1OC(=O)/C=C/c1ccccc1)O[C@H](C)[C@H](OC(C)=O)[C@@H]3O | 3280 nM | 808 nM |  |  |  |  |  |  |  | 
6 | C/C=C(\C)C(=O)O[C@@H]1[C@@H](O)[C@@H]2O[C@H]3[C@H](O[C@@H](CCC)CCCCC[C@H](OC(C)=O)C(=O)CCC(=O)OC[C@@H](O2)[C@H]1OC(=O)/C=C/c1ccccc1)O[C@H](C)[C@H](O)[C@@H]3O [IPOMOEASSIN E] |  |  | > 1000 nM | 393 nM | 967 nM |  | 163 nM | 1630 nM | 4300 nM | 
7 | C/C=C(\C)C(=O)O[C@@H]1[C@@H](O)[C@H](O[C@H]2[C@H](O[C@@H](CCCCC)CCCCC/N=C3/CCC(=O)O3)O[C@H](C)[C@H](OC(C)=O)[C@@H]2O)O[C@H](COC(=O)/C=C/c2ccccc2)[C@H]1O | > 25000 nM | > 25000 nM |  |  |  |  |  |  |  | 
8 | C/C=C(\C)C(=O)O[C@@H]1[C@@H](O)[C@@H]2O[C@H]3[C@H](O[C@@H](CCC)CCCCC[C@H](OC(C)=O)C(=O)CCC(=O)OC[C@@H](O2)[C@H]1OC(=O)/C=C/c1ccccc1)O[C@H](C)[C@H](OC(C)=O)[C@@H]3O [IPOMOEASSIN D] |  |  | 135 nM | 11.8 nM | 23.2 nM |  | 7.9 nM | 19.9 nM | 32 nM | 
9 | C/C=C(\C)C(=O)O[C@@H]1[C@@H](O)[C@@H]2O[C@H]3[C@H](O[C@@H](CCCCC)CC=CCCCC(=O)CCC(=O)OC[C@@H](O2)[C@H]1OC(=O)/C=C/c1ccccc1)O[C@H](C)[C@H](OC(C)=O)[C@@H]3O (mixture of isomers) | 307 nM | 68.3 nM |  |  |  | 27.2 nM |  |  |  | 
10 | C/C=C(\C)C(=O)O[C@@H]1[C@@H](O)[C@@H]2O[C@H]3[C@H](O[C@@H](CCC)CCCCC[C@H](O)C(=O)CCC(=O)OC[C@@H](O2)[C@H]1OC(=O)/C=C/c1ccccc1)O[C@H](C)[C@H](OC(C)=O)[C@@H]3O [IPOMOEASSIN C] |  |  | > 1000 nM |  |  |  |  |  | 1500 nM | 
11 | C/C=C(\C)C(=O)O[C@@H]1[C@@H](O)[C@@H]2O[C@H]3[C@H](O[C@@H](CCCCC)CCCCCN(C)C(=O)CCC(=O)OC[C@@H](O2)[C@H]1OC(=O)/C=C/c1ccccc1)O[C@H](C)[C@H](OC(C)=O)[C@@H]3O | 69.2 nM | 14.4 nM |  |  |  | 17.5 nM |  |  |  | 
12 | C/C=C(\C)C(=O)O[C@@H]1[C@@H](O)[C@@H]2O[C@H]3[C@H](O[C@@H](CCCCC)CCCCOC(=O)CCC(=O)OC[C@@H](O2)[C@H]1OC(=O)/C=C/c1ccccc1)O[C@H](C)[C@H](OC(C)=O)[C@@H]3O | 710 nM | 290 nM |  |  |  |  |  |  |  | 
13 | C/C=C(\C)C(=O)O[C@@H]1[C@@H](O)[C@@H]2O[C@H]3[C@H](O[C@@H](CCCCC)CCCCCNC(=O)CCC(=O)OC[C@@H](O2)[C@H]1OC(=O)/C=C/c1ccccc1)O[C@H](C)[C@H](OC(C)=O)[C@@H]3O | 351 nM | 48.7 nM |  |  |  | 75.2 nM |  |  |  | 
14 | C/C=C(\C)C(=O)O[C@@H]1[C@@H](O)[C@@H]2O[C@H]3[C@H](O[C@@H](CCC)CCCCCCC(=O)CCC(=O)OC[C@@H](O2)[C@H]1OC(=O)/C=C/c1ccccc1)O[C@H](C)[C@H](O)[C@@H]3O [IPOMOEASSIN B] |  |  |  | 396 nM | 1070 nM |  | 134 nM | 2700 nM | 2500 nM | 
